Published values of several laboratories.
Target: Dual specificity protein kinase CLK1 (CLK1, Homo sapiens, UniProt P49759)

Compound	test	conditions	quantity	result
CCCCC(=O)Nc1ccc(-c2ccc3ncn(CCC)c(=O)c3c2)cn1	binding, competition with immobilised ligand	0.5 µM	remaining binding	79%
C=CC(=O)N1CCC[C@@H](n2nc(-c3ccc(Oc4ccccc4)cc3)c3c(N)ncnc32)C1	enzyme activity, inhibitor	1 µM	inhibition	23%
COc1ccc2oc(-c3ccc4nc(N)oc4c3)c/c(=N\c3ccccc3NC(=O)CCN)c2c1	binding	1 µM	remaining binding	94%
C1=C/COCc2cc(ccc2OCCN2CCCC2)Nc2nccc(n2)-c2cccc(c2)COC/1	binding	0.1 µM	remaining binding	27%
C=CC(=O)N1CCC([C@@H]2CCNc3c(C(N)=O)c(-c4ccc(Oc5ccccc5)cc4)nn32)CC1	enzyme activity, inhibitor	1 µM	inhibition	19%
CN1CCN(C(=O)c2ccc(NC(=O)Nc3ccc(N(C)c4ccnc(Nc5ccc(CS(C)(=O)=O)cc5)n4)cc3)cc2)CC1	binding, competition with immobilised ligand	1 µM	remaining binding	84%
C#Cc1cc(-c2cc(Nc3nc(N[C@@H](C)c4ccc(F)cn4)ncc3Cl)n[nH]2)ccc1C=O	enzyme activity, inhibitor	0.2 µM	inhibition	34.2%
Cc1ccc(NC(=O)c2ccnc(C(F)(F)F)c2)cc1-c1cc(OCCO)nc(N2CCOCC2)c1	binding, competition with immobilised ligand	1 µM	remaining binding	92%
Cc1cc(O)c(-c2ccc([C@@H](C)CN(C)C)cc2)c2c1[nH]c(=O)c1sccc12	enzyme activity, inhibitor	0.1 µM	inhibition	-7.55%
